Assay results published in ChEMBL document CHEMBL4138128, “Structural design, synthesis and pharmacological evaluation of thiazoles against Trypanosoma cruzi” (Eur J Med Chem, 2017).
pIC50: −log10 of the molar value. The source made the active and inactive calls. The calls are words filed in the database; no cut-off is given here.

Columns and labels:
Trypanosoma cruzi [1] = assay: (§1) Antitrypanosomal activity against bloodstream trypomastigote stage of Trypanosoma cruzi Y infected in Balb/c mouse assessed as reduction in blood parasitaemia at 100 mg/kg, po qd administered for 5 consecutive days starting from day 5 post infection measured on day 12 post infection relative to control; type: functional; design: scale not given: the % may be the effect or the level left
Method in brief: (§2)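 Female BALB/c mice (18-22 g, 6-8 weeks) infected i.p. with 10^4 Y strain bloodstream trypomastigotes in saline; six per group. From day 5, oral dosing once daily for 5 days; vehicle saline with 20% DMSO. Parasitaemia counted as motile parasites in 5 µL tail-vein blood; reduction = (vehicle mean − treated mean)/vehicle mean × 100. Mortality followed to 30 days post-treatment.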

Trypanosoma cruzi [2] = assay: as §1, with “8” for “12”; type: functional; design: scale not given: the % may be the effect or the level left; method in brief: as §2
Trypanosoma cruzi [3] = assay: Antitrypanosomal activity against bloodstream trypomastigote stage of Trypanosoma cruzi Y infected in Balb/c mouse macrophages assessed as reduction in number of intracellular amastigotes at 0.5 uM measured after 3 days by hoeschst staining based confocal microscopic method; type: functional, organism-based; details: 5 uM, in the assay text read “at 5 uM” for “at 0.5 uM”
Method in brief: (§3)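 BALB/c peritoneal macrophages (5x10^4/well) in DMEM/10% FBS, infected with trypomastigotes (10:1) for 2 h, washed, held 24 h, then treated 72 h (test at 8, 2, 0.5 µM; benznidazole 5 µM control). Formaldehyde-fixed, Hoechst-stained, imaged by confocal high-content microscopy for infected cells and amastigotes per 100 cells; six determinations; ANOVA with Bonferroni.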

Trypanosoma cruzi [4] = assay: Antitrypanosomal activity against bloodstream trypomastigote stage of Trypanosoma cruzi Y infected in Balb/c mouse macrophages assessed as reduction in number of infected cells at 0.5 uM measured after 3 days by hoeschst staining based confocal microscopic method; type: functional, organism-based; details: 5 uM, in the assay text read “at 5 uM” for “at 0.5 uM”; method in brief: as §3
Trypanosoma cruzi [5] = assay: Antitrypanosomal activity against bloodstream trypomastigote stage of Trypanosoma cruzi Y infected in monkey LLC-MK2 cells assessed as reduction in parasite motility measured after 24 hrs by neubauer chamber method; type: functional, organism-based; details: LLC-MK2, 24 h
Method in brief: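 Y strain trypomastigotes from LLC-MK2 supernatants, 4x10^5/well, incubated 24 h at 37°C, 5% CO2 with five concentrations; viable parasites counted by motility in Neubauer chamber. Inhibition versus untreated cultures; IC50 by non-linear regression; benznidazole reference.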

[6] = Cytotoxicity against rat H9c2 cells assessed as reduction in cell viability after 72 hrs by alamar blue assay; type: cell-based
Method in brief: (§4)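 H9c2 or J774 cells (1 x 10^4/well) in DMEM/10% FBS preincubated 24 h, then exposed 72 h to six concentrations (0.41 to 100 µM) in triplicate, DMSO under 1%. Viability by AlamarBlue, read after 6 h at 570/600 nm; CC50 from three independent experiments; gentian violet positive control.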

[7] = Cytotoxicity against mouse J774 cells assessed as reduction in cell viability after 72 hrs by alamar blue assay; type: cell-based; method in brief: as §4
Mus musculus = assay: Toxicity in Balb/c mouse infected with Trypanosoma cruzi Y trypomastigotes assessed as behavioral alteration at 100 mg/kg, po qd administered for 5 consecutive days starting from day 5 post infection; type: organism-based; details: in vivo; method in brief: as §2
Trypanosoma cruzi [8] = assay: Antitrypanosomal activity against bloodstream trypomastigote stage of Trypanosoma cruzi Y infected in Balb/c mouse assessed as protection against mouse mortality at 100 mg/kg, po qd administered for 5 consecutive days starting from day 5 post infection measured up to 30 days post treatment; type: functional, organism-based; method in brief: as §2

- pIC50 (Trypanosoma cruzi [5]): 4.97
Compound: O=C(Cn1ccnc1[N+](=O)[O-])NCc1ccccc1 [BENZNIDAZOLE]
- Activity (Trypanosoma cruzi [1]): >99%
- Activity (Trypanosoma cruzi [2]): >99%
- Activity (Trypanosoma cruzi [3]): Active
- Activity (Trypanosoma cruzi [4]): Active
- CC50 at 72 h [6]: > 50 µM
- CC50 at 72 h [7]: > 50 µM
- Activity (Mus musculus): Non-Toxic
- Activity (Trypanosoma cruzi [8]): Active
